One may read the CC50 as the concentration at which the toxic effect on the cells reaches its halfway point. In general, half-life refers to how long it takes for the measured level to halve.

Molecules are shown by their SMILES. Some results are limits rather than exact numbers.

The nature of series [1]: Cytotoxicity against human HuH7 cells assessed as viable cells after 6 days by XTT assay. Type of series: functional. The note with it: Huh-7, 144 h. In a few lines: (§1)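 Cells seeded at 2 × 10⁴ cells/well in 96-well plates; test substances added next day in duplicate. CC50 is the concentration giving 50% viability relative to untreated control cells. Positive control included.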

For a further series, the system named is MT4. The series can be described thus: Cytotoxicity against human MT4 cells assessed as viable cells after 6 days by XTT assay. It is filed as functional. To be noted: MT4, 144 h. The method in brief: as §1
A general note: Tetrazolium assays rely on reduction of a dye to a coloured formazan, in cell work by metabolically active cells.

A short description of series [2]: Half life of the compound in phosphate buffer at pH 5.4 in presence of cysteine. To be noted: phosphate buffer with cysteine. It is filed as ADME.
The nature of series [3]: Chemical reactivity of the compound in aqueous HCl assessed as reaction rate. Type of series: physicochemical. The note with it: buffer. In a few lines: (§2)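 Compound dissolved in 2 M HCl at room temperature; reaction followed spectrophotometrically at 318 nm and by LC-HRESIMS. First-order rate constant k (min⁻¹) and t1/2 (min) derived from the decay.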
The nature of series [4]: Half life of the compound in aqueous HCl. Type of series: physicochemical. In a few lines: as §2
Series [5] can be described thus: Drug level in phosphate buffer treated with (3S,7R)-Illudin M at pH 5.4 in presence of cysteine. Type of series: physicochemical. In a few lines:
(§3)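 Compound was incubated with L-cysteine in 50 mM buffer at pH 5.4 at room temperature. The reaction was followed for 3 h by UV absorbance at 318 nm and by LC-HRESIMS (C18, 10−90% aqueous MeCN gradient). Reaction half-life was taken from the time course.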

Series [6] in a line: Drug level in phosphate buffer treated with (3S,7S)-Illudin M at pH 5.4 in presence of cysteine. It is filed as physicochemical. In a few lines:
as §3

For the compound `COc1nc(N)nc2c1ncn2[C@@H]1O[C@H](COP(=O)(N[C@H](C)C(=O)OCC(C)(C)C)Oc2ccc3ccccc3c2)[C@@H](O)[C@@]1(C)O` (stereo partly drawn), the CC50 (in series [1]; in the series with MT4) was 3 µM each time.
As for `CC1=C2C(=CC(C)(C)[C@@H]2O)C(=O)[C@@](C)(O)C12CC2`, the CC50 turned out to be 0.38 µM in series [1] and 0.014 µM with MT4. The half-life was determined as 5.6 min in series [2] and 38 min in series [4]. The K in series [3] is given as 12 ×10⁻³ /min.
For the compound `CC1=C2C(=C[C@@](C)(CO)[C@@H]2O)C(=O)[C@@](C)(O)C12CC2`, the CC50 turned out to be 0.098 µM in series [1] and 0.023 µM in the series with MT4.
With `Cc1c(O)c2c(c(C)c1CCO)[C@H](O)C(C)(C)[C@H]2SC[C@H](N)C(=O)O`, the Drug metabolism result in series [5] was “metabolite_detected”.
In the case of `CC1=CC2=C[C@@](C)(CO)C[C@@H]2[C@@](C)(O)C12CC2`, the CC50 (in series [1]; in the series on MT4) was greater than 400 µM in each case.
With `CC1=C2C(=CC(C)(C)[C@H]2O)C(=O)[C@@](C)(O)C12CC2`, the CC50 in series [1] came to 1.3 µM; in the series with MT4, 0.12 µM. Besides, the half-life in series [2] is 27 min; in series [4] it was 170 min. Besides, the K in series [3] was determined as 4.1 ×10⁻³ /min.
With `Cc1c(O)c2c(c(C)c1CCO)[C@H](O)C(C)(C)[C@@H]2SC[C@H](N)C(=O)O`, in series [5], the Drug metabolism entry is listed as “metabolite_detected”.
For `Cc1c(O)c2c(c(C)c1CCO)[C@@H](O)C(C)(C)[C@H]2SC[C@H](N)C(=O)O`, the Drug metabolism entry in series [6] is reported as “metabolite_detected”.
For the compound `CC1(C)C=C2C=C(CO)C3(CC3)[C@](C)(O)[C@H]2C1`, the 50% cytotoxic concentration (CC50) in series [1] amounted to 240 µM; in the series on MT4, 110 µM.
With `CC1=C2C(=CC(C)(C)[C@@H]2O)C(=O)[C@](C)(O)C12CC2` [ILLUDIN M], the K in series [3] turned out to be 4.7 ×10⁻³ /min. In series [4], this compound displayed a half-life of 147 min.
